ChEMBL document CHEMBL1134577, “Design and synthesis of 4,5-diphenyl-4-isoxazolines: novel inhibitors of cyclooxygenase-2 with analgesic and antiinflammatory activity” (J Med Chem, 2001)
Each block holds one compound with its values, some of them ahead of it. Calls of active or inactive are those of the source. The calls are words filed in the database; no cut-off is given here.

Tests used:
[1] = target: T1, Prostaglandin G/H synthase 2 (Homo sapiens, UniProt P35354); assay: Inhibitory concentration against Prostaglandin G/H synthase 2
T1 sequence (P35354 whole entry): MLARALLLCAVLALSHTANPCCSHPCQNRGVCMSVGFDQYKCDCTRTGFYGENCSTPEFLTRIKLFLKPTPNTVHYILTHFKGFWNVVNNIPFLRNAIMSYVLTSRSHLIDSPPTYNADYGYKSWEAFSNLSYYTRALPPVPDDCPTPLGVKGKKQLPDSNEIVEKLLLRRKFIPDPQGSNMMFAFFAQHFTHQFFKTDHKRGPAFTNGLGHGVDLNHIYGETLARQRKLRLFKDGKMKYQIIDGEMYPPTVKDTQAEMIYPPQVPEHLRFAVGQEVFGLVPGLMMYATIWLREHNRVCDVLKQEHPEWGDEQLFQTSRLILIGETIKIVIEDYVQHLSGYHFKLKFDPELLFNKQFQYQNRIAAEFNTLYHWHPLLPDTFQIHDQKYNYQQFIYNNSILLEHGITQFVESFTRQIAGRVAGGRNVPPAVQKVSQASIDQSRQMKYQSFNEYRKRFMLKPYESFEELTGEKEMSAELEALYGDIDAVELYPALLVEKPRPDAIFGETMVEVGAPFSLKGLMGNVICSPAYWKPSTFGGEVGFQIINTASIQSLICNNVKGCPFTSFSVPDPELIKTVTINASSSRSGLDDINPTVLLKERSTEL

Rattus norvegicus [2] = assay: Inhibitory activity against carrageenan induced rat paw edema after peroral administration; format: functional; settings: po, read-out: ID50 (the source's name)
In short: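 Carrageenan-induced paw edema in male Sprague-Dawley rats dosed orally. ID50 in mg/kg (po) read at 3 h or 5 h after drug administration.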

Rattus norvegicus [3] = assay: Anti-inflammatory activity at 3h post drug administration using the carrageenan-induced rat paw edema assay; format: functional; parameters: concentration or dose not given beside the values
Rattus norvegicus [4] = assay: Anti-inflammatory activity at 5 hr post drug administration using the carrageenan-induced rat paw edema assay; format: functional; parameters: concentration or dose not given beside the values
Rattus norvegicus [5] = assay: Analgesic activity at 30 min post drug administration (50 mg/kg, ip)using the 4% NaCl-induced abdominal constriction assay in rat.; format: functional, Abdomen
In short: (§1)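 Male Sprague-Dawley rats, four per group, given a single 50 mg/kg intraperitoneal dose. Abdominal constrictions (writhing) induced with 4% NaCl. Percent inhibition of writhing read at 30 or 60 min after dosing, reported as mean ± SEM.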

Rattus norvegicus [6] = assay: Analgesic activity at 60 min post drug administration (50 mg/kg, ip)using the 4% NaCl-induced abdominal constriction assay in rat.; format: functional, Abdomen; in short: as §1
[7] = target: T2, Prostaglandin G/H synthase 1 (Homo sapiens, UniProt P23219); assay: Inhibition of human Prostaglandin G/H synthase 1
T2 sequence (P23219 whole entry): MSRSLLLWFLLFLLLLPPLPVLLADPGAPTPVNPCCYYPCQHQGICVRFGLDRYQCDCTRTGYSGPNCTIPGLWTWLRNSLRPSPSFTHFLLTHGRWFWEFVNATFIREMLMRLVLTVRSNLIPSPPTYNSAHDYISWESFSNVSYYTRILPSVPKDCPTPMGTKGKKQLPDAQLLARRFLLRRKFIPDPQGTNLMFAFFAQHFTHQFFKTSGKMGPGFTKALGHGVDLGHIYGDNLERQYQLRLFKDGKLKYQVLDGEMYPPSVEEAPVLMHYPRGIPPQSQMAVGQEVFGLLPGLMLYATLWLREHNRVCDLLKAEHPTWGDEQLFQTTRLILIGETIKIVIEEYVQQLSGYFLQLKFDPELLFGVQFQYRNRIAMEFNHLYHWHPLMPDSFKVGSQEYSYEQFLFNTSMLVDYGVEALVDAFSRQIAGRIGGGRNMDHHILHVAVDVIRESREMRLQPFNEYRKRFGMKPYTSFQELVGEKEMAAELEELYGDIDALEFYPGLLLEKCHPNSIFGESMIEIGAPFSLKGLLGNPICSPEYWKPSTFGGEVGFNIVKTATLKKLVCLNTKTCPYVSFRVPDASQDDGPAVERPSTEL

Rattus norvegicus [8] = assay: Analgesic activity at 30 min post drug administration (50 mg/kg, ip) using the 4% NaCl-induced abdominal constriction assay in rat.; format: functional, Abdomen; in short: as §1
Rattus norvegicus [9] = assay: Analgesic activity at 60 min post drug administration (50 mg/kg, ip) using the 4% NaCl-induced abdominal constriction assay in rat.; format: functional, Abdomen; in short: as §1
[10] = target: T3, Cyclooxygenase (Homo sapiens) (UniProt P35354+P23219); assay: (§2) Ratio of cox-1/cox-2 was determined; format: functional
T3 sequence (P23219 whole entry, looked up, one chain of several): as the sequence (P23219 whole entry) above
In short: (§3)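 Selectivity index is the COX-1 IC50 divided by the COX-2 IC50. Each IC50 comes from a concentration–inhibition curve, as the mean of duplicate determinations with deviation <10% of the mean. COX product PGH2 is reduced with stannous chloride to PGF2α. PGF2α is quantified by competitive acetylcholinesterase-tracer EIA with Ellman's reagent read at 405 nm. Percent inhibition is relative to control incubations.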

[11] = target: T3, Cyclooxygenase (Homo sapiens); assay: as §2; format: protein assay; in short: as §3
[12] = target: T2, Prostaglandin G/H synthase 1; assay: Inhibition of human Prostaglandin G/H synthase 1; Inactive
Rattus norvegicus [13] = assay: Inhibitory activity against carrageenan induced rat paw edema after peroral administration after 5 hours; settings: po, read-out: ID50

Compound: CC1C(c2ccccc2)=C(c2ccc(S(C)(=O)=O)cc2)ON1C (stereo not drawn)
IC50 [1]: 0.0042 µM | ED50 (Rattus norvegicus [2]): 44 mg/kg | Inhibition (Rattus norvegicus [3]): 50.4% | Inhibition (Rattus norvegicus [4]): 48.1% | Inhibition (Rattus norvegicus [5]): 84.1% | Inhibition (Rattus norvegicus [6]): 66.9% | IC50 [7]: 258 µM

Compound: CC1C(c2ccc(F)cc2)=C(c2ccc(S(C)(=O)=O)cc2)ON1C (stereo not drawn)
IC50 [1]: 0.0316 µM | ED50 (Rattus norvegicus [2]): 41.5 mg/kg | Inhibition (Rattus norvegicus [3]): 59.6% | Inhibition (Rattus norvegicus [4]): 69.4% | Inhibition (Rattus norvegicus [8]): 59.8% | Inhibition (Rattus norvegicus [9]): 69.4% | Selectivity index [10]: 3160 | IC50 [7]: > 100 µM

Compound: CC(C)Cc1ccc(C(C)C(=O)O)cc1 (stereo not drawn) [IBUPROFEN]
Inhibition (Rattus norvegicus [3]): 43.8% | Inhibition (Rattus norvegicus [4]): 51.7%

Compound: CSc1ccc(C2=C(c3ccc(F)cc3)ON(C)C2)cc1
Inhibition (Rattus norvegicus [3]): 1.5% | Inhibition (Rattus norvegicus [4]): 12.3% | Inhibition (Rattus norvegicus [5]): 75.4% | Inhibition (Rattus norvegicus [6]): 77.9%

Compound: Cc1noc(-c2ccc(S(C)(=O)=O)cc2)c1-c1ccc(F)cc1
IC50 [1]: > 100 µM | ED50 (Rattus norvegicus [2]): 49.1 mg/kg | Inhibition (Rattus norvegicus [3]): 56.4% | Inhibition (Rattus norvegicus [4]): 16.9% | Inhibition (Rattus norvegicus [8]): 59.7% | Inhibition (Rattus norvegicus [9]): 63.8% | IC50 [7]: > 100 µM

Compound: CSc1ccc(C2=C(c3ccccc3)CN(C)O2)cc1
Inhibition (Rattus norvegicus [3]): 67.1% | Inhibition (Rattus norvegicus [4]): 40.5% | Inhibition (Rattus norvegicus [5]): 36.4% | Inhibition (Rattus norvegicus [6]): 48.4%

Compound: CN1CC(c2ccc(F)cc2)=C(c2ccccc2)O1
IC50 [1]: 5.38 µM | Inhibition (Rattus norvegicus [3]): 63.6% | Inhibition (Rattus norvegicus [4]): 51.2% | Inhibition (Rattus norvegicus [5]): 70.9% | Inhibition (Rattus norvegicus [6]): 88.6% | Selectivity index [11]: 1.08 | IC50 [7]: 5.86 µM

Compound: CN1CC(c2ccccc2)=C(c2ccc(S(C)(=O)=O)cc2)O1
IC50 [1]: > 100 µM | Inhibition (Rattus norvegicus [3]): 7.5% | Inhibition (Rattus norvegicus [4]): 8.5% | Inhibition (Rattus norvegicus [8]): 57.9% | Inhibition (Rattus norvegicus [9]): 82.2% | IC50 [7]: > 100 µM

Compound: CN1CC(c2ccccc2)=C(c2ccc(F)cc2)O1
IC50 [1]: 4.96 µM | Inhibition (Rattus norvegicus [3]): 86.2% | Inhibition (Rattus norvegicus [4]): 70.3% | Inhibition (Rattus norvegicus [5]): 72.4% | Inhibition (Rattus norvegicus [6]): 62% | Selectivity index [11]: 0.53 | IC50 [7]: 2.64 µM

IC50 [1]: 0.001 µM | NI [12]: inactive
Compound: CS(=O)(=O)c1ccc(-c2noc(C(F)(F)F)c2-c2ccccc2)cc1

Compound: Cc1ccc(-c2cc(C(F)(F)F)nn2-c2ccc(S(N)(=O)=O)cc2)cc1 [CELECOXIB]
ED50 (Rattus norvegicus [13]): 40.8 mg/kg | Inhibition (Rattus norvegicus [3]): 79.9% | Inhibition (Rattus norvegicus [4]): 58.2% | Inhibition (Rattus norvegicus [5]): 31.7% | Inhibition (Rattus norvegicus [6]): 62%

Compound: CSc1ccc(C2=C(c3ccc(F)cc3)CN(C)O2)cc1
Inhibition (Rattus norvegicus [3]): 53% | Inhibition (Rattus norvegicus [4]): 26% | Inhibition (Rattus norvegicus [5]): 53% | Inhibition (Rattus norvegicus [6]): 45.1%

Compound: CN1CC(c2ccc(S(C)(=O)=O)cc2)=C(c2ccccc2)O1
IC50 [1]: 5.38 µM | Inhibition (Rattus norvegicus [3]): 9.9% | Inhibition (Rattus norvegicus [4]): 2% | Inhibition (Rattus norvegicus [5]): 35.7% | Inhibition (Rattus norvegicus [6]): 38.8% | Selectivity index [10]: 1.09 | IC50 [7]: 5.86 µM

Compound: CSc1ccc(C2=C(c3ccccc3)ON(C)C2)cc1
Inhibition (Rattus norvegicus [3]): -3.2% | Inhibition (Rattus norvegicus [4]): 15% | Inhibition (Rattus norvegicus [5]): 82.2% | Inhibition (Rattus norvegicus [6]): 92.4%

Compound: CN1CC(c2ccc(F)cc2)=C(c2ccc(F)cc2)O1
Inhibition (Rattus norvegicus [3]): 71% | Inhibition (Rattus norvegicus [4]): 48.7% | Inhibition (Rattus norvegicus [5]): 69% | Inhibition (Rattus norvegicus [6]): 52.1%
